Data on 13 compounds can be found in ChEMBL document CHEMBL2069171, “Novel monobactams utilizing a siderophore uptake mechanism for the treatment of gram-negative infections” (Bioorg Med Chem Lett, 2012).

Converted amounts (≈) assume the structure as drawn. Bounds are passed on as bounds.

For data set [1], the system named is Escherichia coli. Put plainly: Antibacterial activity against Escherichia coli. It is filed as functional. The method in brief:
(§1)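 MICs determined against an organism panel of drug-susceptible strains and recent MDR clinical isolates. For selected analogs, MIC90 was taken from broader panels as the concentration inhibiting visible growth of 90 percent of strains.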

In data set [2] the test system is Acinetobacter baumannii. Put plainly: Antibacterial activity against Acinetobacter baumannii. The format is functional. In short, it runs like this: as §1
Data set [3] has as its system Pseudomonas aeruginosa. Put plainly: Antibacterial activity against penicillin-resistant, quinolone-sensitive Pseudomonas aeruginosa 1091-05. The format is functional.
The test system of data set [4] is Klebsiella pneumoniae. In words: Antibacterial activity against Klebsiella pneumoniae. The format is functional. The method in brief:
as §1

Data set [5] relates to Pseudomonas aeruginosa. Put plainly: Antibacterial activity against Pseudomonas aeruginosa. The format is functional. The method in brief: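 MICs for P. aeruginosa were determined on a drug-susceptible strain, 1091-05 (penicillin-resistant, quinolone-sensitive clinical strain), and a recent MDR clinical isolate, 1042-06. For selected analogs, MIC90 was taken from broader strain panels as the concentration inhibiting visible growth of 90 percent of strains.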

For data set [6], the system named is Pseudomonas aeruginosa. In words: Antibacterial activity against beta-lactam- and quinolone-resistant Pseudomonas aeruginosa 1042-06. The format is functional.
Data set [7] concerns Rattus norvegicus. Put plainly: Unbound clearance in rat at 1 mg/kg, iv. Details: dose 1 mg/kg, route intravenous. The format is ADME, organism-based. The note with it: in vivo.
The nature of data set [8]: Aqueous stability of the compound at pH 6. The note with it: buffer. It is filed as physicochemical.
The nature of data set [9]: Total clearance in rat at 1 mg/kg, iv. The format is ADME, organism-based. Also on record: dose 1 mg/kg, route intravenous. The note with it: in vivo.
The nature of data set [10]: Fraction unbound in human plasma. The format is ADME, cell-free.
Data set [11] in a line: Fraction unbound in rat plasma. It is filed as ADME, cell-free.
Data set [12] has as its system Pseudomonas aeruginosa. In words: Antibacterial activity against penicillin-resistant, quinolone-sensitive Pseudomonas aeruginosa 1091-05 infected in mouse model of pneumonia assessed as reduction of lung colony forming unit counts. The format is functional. In short, it runs like this: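 Murine pneumonia model infected with P. aeruginosa 1091-05. ED50, in mg/kg/dose, derived from reductions in lung CFU counts over the course of the study.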

Data set [13] is described as follows: Total clearance in mouse plasma relative to protein binding and blood flow. The format is ADME, organism-based.
Data set [14] is described as follows: Fraction unbound in mouse plasma. The format is ADME, cell-free.
Data set [15] in a line: Clearance in mouse. The format is ADME, organism-based. The settings on record: in vivo.

As for `C[C@@H](O)[C@H]1C(=O)N2C(C(=O)O)=C(S[C@@H]3CN[C@H](C(=O)N(C)C)C3)[C@H](C)[C@H]12` [MEROPENEM], the MIC90 – broadly, an inhibitory concentration at the 90% level, which refers to growth in some studies and to a panel of isolates in others – is 0.06 µg/mL (≈ 0.156 µM) in [1], 64 µg/mL (≈ 167 µM) in data set [2], 32 µg/mL (≈ 83.4 µM) in data set [4] and > 64 µg/mL in [5]. In addition, inhibition of growth in data set [3] (MIC) required 0.5 µg/mL (≈ 1.3 µM).

As to `CC(C)(O/N=C(\C(=O)N[C@H]1CN(C(=O)NS(=O)(=O)n2nc(-c3cc(=O)c(O)c[nH]3)n(C[C@@H](O)CO)c2=O)C1=O)c1csc(N)n1)C(=O)O` (stereo in doubt), inhibition of growth in data set [6] (MIC) required 0.5 µg/mL (≈ 0.7 µM).

Take `CC(C)(O/N=C(\C(=O)N[C@@H]1C(=O)N(S(=O)(=O)O)[C@@H]1COC(=O)CNC(=O)c1cc(=O)c(O)c[nH]1)c1csc(N)n1)C(=O)O` (stereo in doubt): the MIC (in general, the lowest concentration found to suppress growth) in [3] amounted to 1 µg/mL (≈ 1.55 µM); in [6], 32 µg/mL (≈ 49.6 µM).

On to `CC(C)(O/N=C(\C(=O)N[C@@H]1C(=O)N(S(=O)(=O)O)[C@@H]1COC(=O)CNC(=O)c1ccc(O)c(O)c1)c1csc(N)n1)C(=O)O` (stereo in doubt), for which the MIC was determined as 1 µg/mL (≈ 1.55 µM) in data set [3] and 16 µg/mL (≈ 24.8 µM) in data set [6].

Turning to `CC(C)(O/N=C(\C(=O)N[C@@H]1C(=O)N(S(=O)(=O)O)[C@@H]1COC(=O)CNC(=O)c1cc(=O)c(O)cn1O)c1csc(N)n1)C(=O)O` (stereo in doubt), the MIC90 in data set [1] was 1 µg/mL (≈ 1.51 µM); in data set [2], > 64 µg/mL; in [4] it was 32 µg/mL (≈ 48.4 µM); in [5] it was 2 µg/mL (≈ 3.02 µM). For the same compound, the MIC came to 0.125 µg/mL (≈ 0.189 µM) in data set [3] and 0.5 µg/mL (≈ 0.756 µM) in [6]. For the same compound, the CL free in data set [7] was determined as 24.7 mL/min/kg. Moreover, in data set [8], the Stability result is given as “Stable”. The clearance (usually the volume of plasma or blood freed of the substance per unit of time) in data set [9] turned out to be 8.9 mL/min/kg. Also, the values for the fraction unbound in data set [10] and in data set [11] were 0.57 and 0.36, respectively.

`CC(C)(O/N=C(\C(=O)N[C@@H]1C(=O)N(S(=O)(=O)O)[C@@H]1COC(=O)c1csc(-c2cc(=O)c(O)c[nH]2)n1)c1csc(N)n1)C(=O)O` (stereo in doubt): the minimal inhibitory concentration (MIC) turned out to be 0.5 µg/mL (≈ 0.744 µM) in data set [3] and 1 µg/mL (≈ 1.49 µM) in data set [6].

In the case of `C[C@H]1[C@H](NC(=O)/C(=N\OC(C)(C)C(=O)O)c2csc(N)n2)C(=O)N1C(=O)NS(=O)(=O)n1nc(-c2cc(=O)c(O)c[nH]2)n(C[C@@H](O)CO)c1=O` (stereo in doubt), the Stability entry in data set [8] is “Stable”.

For `CC(C)(O/N=C(\C(=O)N[C@@H]1C(=O)N(S(=O)(=O)O)[C@@H]1CNC(=O)c1cc(-c2cc(=O)c(O)cn2O)no1)c1csc(N)n1)C(=O)O` (stereo in doubt), the MIC90 in data set [1] was 1 µg/mL (≈ 1.49 µM); in [2], > 64 µg/mL; in data set [4], 16 µg/mL (≈ 23.9 µM); in [5] it was 0.25 µg/mL (≈ 0.373 µM). Moreover, the MIC in data set [3] and in data set [6] was 0.125 µg/mL (≈ 0.186 µM) in each case. The CL free in [7] was 24.5 mL/min/kg. In data set [12], the ED50 (commonly the midpoint of the dose-response relation) is 73.6 mg/kg. In addition, the clearance in [13] turned out to be 87 mL/min/kg; in data set [9] it was 8.1 mL/min/kg; in data set [15], 34.7 mL/min/kg. Also, the unbound share (fraction unbound) (commonly the share of the substance not bound to proteins or other matrix) in [14] came out at 0.65; in data set [10], 0.46; in data set [11], 0.33.

As for `CC(C)(O/N=C(\C(=O)N[C@@H]1C(=O)N(S(=O)(=O)O)[C@@H]1COC(=O)c1ccnc(-c2cc(=O)c(O)c[nH]2)n1)c1csc(N)n1)C(=O)O` (stereo in doubt), the results for the minimal inhibitory concentration (MIC) in data set [3] and in data set [6] were 8 µg/mL (≈ 12 µM) and 32 µg/mL (≈ 48 µM), respectively.

As for `CC(C)(O/N=C(\C(=O)N[C@@H]1C(=O)N(S(=O)(=O)O)[C@@H]1COC(=O)c1cc(-c2cc(=O)c(O)cn2O)no1)c1csc(N)n1)C(=O)O` (stereo in doubt), the MIC90 in data set [1] was 0.125 µg/mL (≈ 0.186 µM); in data set [2] it was > 64 µg/mL; in [4], 2 µg/mL (≈ 2.98 µM); in data set [5] it was 1 µg/mL (≈ 1.49 µM). The MIC in [3] and in data set [6] was 0.25 µg/mL (≈ 0.372 µM) in each case. In addition, the CL free in [7] was determined as 144.6 mL/min/kg. In addition, the clearance in data set [9] was found to be 34.7 mL/min/kg. For the same compound, the unbound share (fraction unbound) in data set [10] was determined as 0.32; in data set [11], 0.24.

With `CC1(C)[C@H](NC(=O)/C(=N\OCc2cc(=O)c(O)cn2O)c2csc(N)n2)C(=O)N1OS(=O)(=O)O` (stereo in doubt), the MIC90 in data set [1] is 16 µg/mL (≈ 30.9 µM); in data set [2], 64 µg/mL (≈ 123 µM); in data set [4], > 64 µg/mL; in data set [5], 4 µg/mL (≈ 7.71 µM). The MIC in data set [3] came to 1 µg/mL (≈ 1.93 µM); in [6], 8 µg/mL (≈ 15.4 µM).

For `CC(C)(O/N=C(\C(=O)N[C@@H]1C(=O)N(S(=O)(=O)O)[C@@H]1COC(=O)c1cc(-c2cc(=O)c(O)c[nH]2)no1)c1csc(N)n1)C(=O)O` (stereo in doubt), the MIC in data set [3] and in data set [6] was 4 µg/mL (≈ 6.1 µM) each time.

As to `Nc1nc(/C(=N/OCC(=O)O)C(=O)N[C@@H]2C(=O)N(S(=O)(=O)O)[C@@H]2COC(=O)CNC(=O)c2ccc(O)c(O)c2)cs1` (stereo in doubt), the MIC is 0.5 µg/mL (≈ 0.811 µM) in data set [3] and 32 µg/mL (≈ 51.9 µM) in data set [6].
